# NR2E3 ag-1 = activates human NR2E3 receptor; Q9Y5X4; CHO-S Gal4-NCOR/VP16-NR2E3 two-hybrid, luciferase; inhibition of corepressor binding, % at 3.98 µM; actives 0.35% (n = 360,000); AID 602229;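 active = inhibition above the mean of all tested compounds plus 3 SD, cut at about 70% in these data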;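 also: 0% = DMSO with NR2E3 transfected cells and 100% = cells lacking NR2E3 construct; higher means lower luciferase signal from less NR2E3 corepressor binding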
# Target sequence (Q9Y5X4 whole entry, looked up, the tested form may be a part): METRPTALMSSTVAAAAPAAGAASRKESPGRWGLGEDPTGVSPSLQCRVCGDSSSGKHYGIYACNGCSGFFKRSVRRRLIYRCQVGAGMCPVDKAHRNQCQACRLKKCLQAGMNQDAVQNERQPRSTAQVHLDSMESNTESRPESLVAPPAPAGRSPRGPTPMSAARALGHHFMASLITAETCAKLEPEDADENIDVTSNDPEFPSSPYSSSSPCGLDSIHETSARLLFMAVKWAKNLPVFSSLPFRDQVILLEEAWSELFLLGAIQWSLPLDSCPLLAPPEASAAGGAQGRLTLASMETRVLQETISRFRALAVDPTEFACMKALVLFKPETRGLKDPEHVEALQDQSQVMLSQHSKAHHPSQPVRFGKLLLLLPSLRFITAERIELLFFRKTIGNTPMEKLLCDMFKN
# NR1D1 modulator = modulators of human Rev-erb alpha DNA binding. P20393. Rev-erbα–FITC-DNA binding, fluorescence polarization, 90 min. activity, % at 10 µM. actives 0.79% (n = 370,000);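 active = activity above about 14%, limit read from the data; passing the limit was not always enough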;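 also: 0% = DMSO wells with 35 nM protein and 100% = DMSO wells with 750 nM protein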
# NR2E3 ag-2 = NR2E3 (human) agonism. Q9Y5X4. GST-NR2E3/biotin-RetCOR TR-FRET, 1536-well. inhibition of corepressor binding, % at 4.78 µM. actives 0.12% (n = 320,000). AID 2300;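 active = percent inhibition above the cutoff of mean plus 3 SD of all tested compounds, set per screening campaign, cut at about 20% in these data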;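 also: 0% = DMSO wells and 100% = biotin wells as full block of FRET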
#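 Test system: GST-NR2E3 and biotin-RetCOR proteins | Quantity: 1.35 nM GST-tagged NR2E3 final | Medium: Tris pH 7.5 | Also added: 7 nM biotin-RetCOR | Dosing: Compound at 4.8 µM, single dose | Timing: 5 h at 4 °C | Detection: Time-resolved FRET | Read-out basis: Percent inhibition | Benchmarks: Biotin wells as high control, 0.6% DMSO wells as low control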
# PG9 binder = small molecules binding HIV-1 gp120 antibody PG9; actives 0.43% (n = 360,000); AID 624416; inhibition, % at 6.7 µM; TR-FRET gp120-PG9 antibody binding; in the data active = inhibition above about 8.5%
# NR1D1 mod conf = confirmation of modulators of human Rev-erb alpha DNA binding; shares compounds with NR1D1 modulator; Rev-erb alpha FITC-DNA binding, fluorescence polarization, 90 min; activation, % at 25 µM; actives 61% (n = 3,000); AID 1259319;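 active = activation at or above a set limit, or at least 3 SD above the negative control mean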;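 also: 0% = 35 nM protein with DMSO and 100% = 750 nM protein high control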
# RORg DNA counter = counter-screen for Rev-erb alpha modulators: RORgamma DNA binding | purified RORgamma protein-FITC-DNA binding, fluorescence polarization | shares compounds with NR1D1 modulator | AID 1259320 | IC50, µM | actives 8% (n = 910);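 active = Compounds whose fitted half-maximal concentration for disrupting protein-DNA binding is below 10 micromolar; the record names Rev-erb in its text, so the target is in doubt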
# Active calls of the source: *; · = no result given. Compounds with a hit are over-represented: about 1.5% of the library has one in this group of screens.
SMILES,NR2E3 ag-1,NR1D1 modulator,NR2E3 ag-2,PG9 binder,NR1D1 mod conf,others
O=C(NCc1cccc2ccccc12)C1CCCN(c2nc3ccccc3o2)C1 (stereo not given),·,-1,·,·,·,
COc1ccccc1CNc1nc2cc(-c3sccc3C)sc2c(=O)n1C,-89,29*,·,1,20*,
COc1nc(-c2ccccc2)ccc1-c1noc(-c2ccccc2F)n1,-62,29*,2,1,17,
Cc1ccc(OCC(=O)NNC(=O)CSc2ncnc3sc(C)c(C)c23)cc1,-8,52*,3,-3,16,
O=C(COc1nc2ccccc2nc1N1CCOCC1)N1CCc2ccccc21,4,97*,·,-2,62*,RORg DNA counter=4.3*
CC(C)c1nc2sc3c(NCc4ccccc4)ncnc3c2c2c1COC(C)(C)C2,20,24*,-1,0,10,
CCCSc1nc(SCC(=O)NCc2ccccc2)c2c3c(sc2n1)COC(C)(C)C3,-14,45*,0,0,15,
O=C(Nc1ccccn1)c1c(O)c2cccc3c2n(c1=O)CCC3,-19,32*,1,1,7,
CCOC(=O)c1c(-c2ccc(C)cc2)csc1NC(=O)c1cccc(N2C(=O)CCC2=O)c1,2,26*,-5,-1,9,
COC(=O)Cn1c(=NC(=O)c2cc(OC)cc(OC)c2)sc2cc(OC)ccc21,-22,31*,-3,2,5,
Cc1ccc(NC(=O)c2cc(-c3ccc4c(c3)OCO4)on2)cc1,-29,11,1,0,·,
Cc1ccc2cc(CCNC(=O)C(=O)c3c(C)[nH]c4ccccc34)c(=O)[nH]c2c1,20,4,4,1,·,
Cc1cccc(CCNc2nc3ccccc3n3nnnc23)c1,-36,44*,1,0,15,
CC(OC(=O)/C(C#N)=C/c1ccc(N(C)C)cc1)C(=O)N(C)c1ccccc1 (stereo not given),9,12,1,0,·,
Cc1cccn2c(=O)c3cc(C(=O)N4COCC4(C)C)n(Cc4ccccc4)c3nc12,-32,31*,-2,0,13,
COc1ccc(S(=O)(=O)N2CCN(c3ncccn3)CC2)cc1,-4,1,1,1,·,
COc1ccc(-c2c(C#Cc3ccsc3)c3cc(-c4ccc5c(c4)OCO5)ccc3n2C)cc1,-15,21*,-6,0,30*,
CC(C)c1cc(C(C)C)c(S(=O)(=O)N2CCC(C(=O)NCC3COCCO3)CC2)c(C(C)C)c1 (stereo not given),·,4,·,·,·,
CCC(=O)c1cn(CC(=O)Nc2ccccc2)c2ccccc12,10,6,-1,-1,·,
Cc1sc(NC(=O)c2oc3ccccc3c2C)c(C#N)c1C,-19,226*,-3,·,283*,
COC(=O)CSc1nc2ccc(C)cc2cc1C#N,-123,0,-3,-1,·,
CCCCCCCCCCC[C@@H](C[C@H]1OC(=O)[C@H]1CCCCCC)OC(=O)[C@@H](CC(C)C)NC=O,·,-6,·,·,·,
c1ccc(-c2nnc3sc(-c4ccncc4)nn23)cc1,11,-3,1,-1,·,
Cc1c(C(=O)Nc2nnc(C3CC3)s2)oc2ccccc12,-157,9,-2,-1,·,
NC(=O)C1(N2CCCCC2)CCN(C(=S)Nc2ccc(F)c(Cl)c2)CC1,-4,13*,0,-2,-6,
SMILES,NR2E3 ag-1,NR1D1 modulator,NR2E3 ag-2,PG9 binder,NR1D1 mod conf,others
CC(=O)c1sc(NC(=O)c2ccco2)nc1-c1ccccc1,-139,·,5,·,·,
Cc1ccccc1Cn1cc(NC(=O)CSc2nc3c(c(C(F)(F)F)n2)CCc2ccccc2-3)cn1,-7,19*,0,2,9,
CC(=O)Nc1ccc(SCC(=O)Nc2ccccc2N2CCOCC2)cc1,13,-8,·,-3,·,
O=C(Oc1ccc(-c2nccc(-c3ccccn3)n2)cc1)c1cccc(C(F)(F)F)c1,-13,11,3,0,·,
Nc1nc2c(C(=O)N3CCCC3)nnn2c2ccccc12,·,-7,·,2,·,
NC1=C(Cl)C(=O)c2ccccc2C1=O,1,-13,·,-8,·,
